Measurements taken from ChEMBL document CHEMBL2086367, “Novel oxysterols activate the Hedgehog pathway and induce osteogenesis” (Bioorg Med Chem Lett, 2012).
Activity calls are given as the source filed them. The calls are words filed in the database; no cut-off is given here.

What was measured:
[1] = Half life in human liver microsomes incubated up to 60 mins; assay type: ADME, Microsome
In short: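 Pooled human liver microsomes with NADPH; sampling at 0, 15, 30, 45 and 60 min to derive intrinsic clearance half-life.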

Sonic hedgehog protein = Sonic hedgehog protein (Mus musculus, UniProt Q62226); assay: Activation of SHh in mouse Light2 cells assessed as induction of Gli-mediated luciferase activity after 24 hrs by reporter gene assay; assay type: cell-based
In short: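 SHHLight2 cells (8×Gli response elements driving firefly luciferase; constitutive Renilla) seeded at 10,000 cells/well in DMEM/10% FCS. After 24 h, compound added in DMEM/0.5% FCS, triplicate wells. Firefly and Renilla luciferase read 24 h later; firefly divided by Renilla per well, expressed relative to DMSO-treated cells.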

C3H 10T1/2 = assay: Osteogenetic activity in mouse C3H10T1/2 cells assessed as increase in osteocalcin expression at 3.3 uM after 10 days by RT-PCR analysis relative to control; assay type: functional
Rattus norvegicus [2] = assay: Osteogenetic activity in Sprague-Dawley rat assessed as increase in bone volume in callus at 4 mg/kg measured after 8 weeks by MicroCT analysis; assay type: functional, organism-based; design: dose 4 mg/kg
In short: (§1)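 Sprague Dawley rats; compound in DMSO at 50 mg/mL, 40 µL loaded onto collagen sponge, held 1–2 h at room temperature, implanted bilaterally between L4 and L5 after decorticating transverse processes; 4 mg/kg. After 8 weeks, segment stability scored by manual palpation (n = 10/group, Kruskal-Wallis); formalin-fixed tissue scanned by microCT at 18 µm resolution for callus bone volume.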

Rattus norvegicus [3] = assay: Osteogenetic activity in Sprague-Dawley rat assessed as increase in mechanical stability of the vertebral segments at 4 mg/kg measured after 8 weeks by manual palpation; assay type: functional, organism-based; design: dose 4 mg/kg; in short: as §1
[4] = Metabolic stability in human liver microsomes assessed as compound remaining after 1 hr; assay type: ADME, Microsome; conditions: read-out: Stability
[5] = Half life in human liver microsomes incubated up to 120 mins at pH 7.4; assay type: ADME, Microsome

Sonic hedgehog protein, sequence (Q62226 25-198 limits assumed): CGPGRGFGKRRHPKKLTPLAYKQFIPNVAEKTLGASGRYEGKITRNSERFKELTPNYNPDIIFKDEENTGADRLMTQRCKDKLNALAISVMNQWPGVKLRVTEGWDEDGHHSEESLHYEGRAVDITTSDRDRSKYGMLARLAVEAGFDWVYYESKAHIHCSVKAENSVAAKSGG

SMILES | EC50 (Sonic hedgehog protein) [nM] | remaining at 1 h [4] [%] | fold change (FC) (C3H 10T1/2) | other results
C[C@]12CC[C@H](O)C[C@@H]1[C@@H](O)C[C@@H]1[C@@H]2CC[C@@]2(C)[C@H]1CC[C@@H]2[C@@](C)(O)CCCc1ccccc1 | 2500 | 1 | 2 | 
CCCCCC[C@](C)(O)[C@H]1CC[C@H]2[C@@H]3C[C@H](O)[C@H]4C[C@@H](O)CC[C@]4(C)[C@H]3CC[C@@]21C | 400 | 2 | 36 | Activity (Rattus norvegicus [2]): Active; Activity (Rattus norvegicus [3]): inactive
CCCCCC[C@@](O)(c1ccccc1)[C@H]1CC[C@H]2[C@@H]3C[C@H](O)[C@H]4C[C@@H](O)CC[C@]4(C)[C@H]3CC[C@@]21C | > 10000 | 69 |  | 
[2H]C([2H])(CCCC)C([2H])([2H])[C@](C)(O)[C@H]1CC[C@H]2[C@@H]3C[C@H](O)[C@H]4C[C@@H](O)CC[C@]4(C)[C@H]3CC[C@@]21C | 300 | 100 | 35 | 
C[C@]12CC[C@H](O)C[C@@H]1[C@@H](O)C[C@@H]1[C@@H]2CC[C@@]2(C)[C@H]1CC[C@@H]2[C@@](C)(O)CCCc1ccncc1 | > 5000 |  | 2 | 
CCCCC[C@](C)(O)[C@H]1CC[C@H]2[C@@H]3C[C@H](O)[C@H]4C[C@@H](O)CC[C@]4(C)[C@H]3CC[C@@]21C | 6600 |  | 4 | 
COCCCC[C@](C)(O)[C@H]1CC[C@H]2[C@@H]3C[C@H](O)[C@H]4C[C@@H](O)CC[C@]4(C)[C@H]3CC[C@@]21C | 3100 | 35 | 3 | 
C[C@]12CC[C@H](O)C[C@@H]1[C@@H](O)C[C@@H]1[C@@H]2CC[C@@]2(C)[C@H]1CC[C@@H]2[C@@](C)(O)CCCc1cccnc1 | 1200 |  |  | 
CCCCCC[C@@](O)(CC)[C@H]1CC[C@H]2[C@@H]3C[C@H](O)[C@H]4C[C@@H](O)CC[C@]4(C)[C@H]3CC[C@]12C | 2900 | 9 |  | 
CCCCCCC[C@](C)(O)[C@H]1CC[C@H]2[C@@H]3C[C@H](O)[C@H]4C[C@@H](O)CC[C@]4(C)[C@H]3CC[C@@]21C | 500 |  | 17 | 

Now from value to molecule, other results behind:

EC50 (Sonic hedgehog protein) [nM] | remaining at 1 h [4] [%] | SMILES | fold change (FC) (C3H 10T1/2) | other results
1100 |  | [2H][C@H](CC(C)C)[C@@H]([2H])[C@](C)(O)[C@H]1CC[C@H]2[C@@H]3C[C@H](O)[C@H]4C[C@@H](O)CC[C@]4(C)[C@H]3CC[C@]12C |  | half-life [1]: 5 min
800 | 3 | CC(C)CCC[C@](C)(O)[C@H]1CC[C@H]2[C@@H]3C[C@H](O)[C@H]4C[C@@H](O)CC[C@]4(C)[C@H]3CC[C@@]21C | 15 | half-life [1]: 4 min; Activity (Rattus norvegicus [2]): Active; Activity (Rattus norvegicus [2]; tested as the 2H-labelled form): Active; Activity (Rattus norvegicus [3]): inactive; Activity (Rattus norvegicus [3]; tested as the 2H-labelled form): inactive
800 | 100 | [2H]C([2H])(CC(C)C)C([2H])([2H])[C@](C)(O)[C@H]1CC[C@H]2[C@@H]3C[C@H](O)[C@H]4C[C@@H](O)CC[C@]4(C)[C@H]3CC[C@@]21C | 17 | half-life [5]: > 120 min
> 10000 |  | CC(C)CCC[C@@](C)(O)[C@H]1CC[C@H]2[C@@H]3C[C@H](O)[C@H]4C[C@@H](O)CC[C@]4(C)[C@H]3CC[C@@]21C |  | 
1000 |  | [2H][C@@H](CC(C)C)[C@H]([2H])[C@](C)(O)[C@H]1CC[C@H]2[C@@H]3C[C@H](O)[C@H]4C[C@@H](O)CC[C@]4(C)[C@H]3CC[C@]12C |  | half-life [5]: > 120 min
